Test results from ChEMBL document CHEMBL3102784, “Salicylanilide diethyl phosphates: synthesis, antimicrobial activity and cytotoxicity” (Bioorg Med Chem, 2014).
≈ marks a conversion by molar mass, not a printed value. Calls of active or inactive are those of the source. The calls are words filed in the database; no cut-off is given here.

Experiments:
[1] = tested on: Trichophyton mentagrophytes; assay: Antifungal activity against Trichophyton mentagrophytes 445 after 72 hrs by broth microdilution method; format: functional; settings: Trichophyton mentagrophytes, 445, 72 h
Summary of the method: (§1)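 Filamentous dermatophyte tested by broth microdilution in RPMI 1640 with glutamine, fluconazole as reference. Value expressed as IC50 relative to growth control. Read at 72 and 120 h.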

Trichosporon asahii [2] = assay: Antifungal activity against Trichosporon asahii 1188 after 24 hrs by broth microdilution method; format: functional; settings: Trichosporon asahii, 1188, 24 h
Summary of the method: (§2)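 Broth microdilution in RPMI 1640 with glutamine, fluconazole as reference. For yeasts, MIC is ≥80% growth reduction (IC80) versus control. For filamentous fungi, the value is expressed as IC50. Readings at 24 and 48 h.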

Aspergillus fumigatus [3] = assay: Antifungal activity against Aspergillus fumigatus 231 after 24 hrs by broth microdilution method; format: functional; settings: Aspergillus fumigatus, 231, 24 h; summary of the method: as §2
Staphylococcus aureus [4] = assay: Antibacterial activity against Staphylococcus aureus CCM 4516/08 after 24 hrs by broth microdilution method; format: functional; settings: CCM 4516/08, 24 h
Summary of the method: (§3)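 Broth microdilution in Mueller–Hinton broth, compounds dissolved in DMSO, tested over a dilution series from 500 downward. MIC taken as ≥95% growth reduction (IC95) versus drug-free control. Benzylpenicillin comparator. Readings at 24 and 48 h.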

Pichia kudriavzevii [5] = assay: Antifungal activity against Candida krusei E28 after 24 hrs by broth microdilution method; format: functional; settings: E28, 24 h; summary of the method: as §2
Mycobacterium avium [6] = assay: Antimycobacterial activity against isoniazid, rifampicin, ethambutol and ofloxacin-resistant Mycobacterium avium My 330/88 after 14 days; format: functional; settings: My 330/88, 336 h
Summary of the method: (§4)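 Micromethod MIC in Šula's semisynthetic medium at 37 °C. Compounds added in DMSO at 1000 down to 0.032 µmol/L. Isoniazid standard in sterile water at 0.5–250 µmol/L. Inocula: H37Rv 10^3, M. avium 10^5, M. kansasii 10^4. Read at 14 and 21 d, plus 7 d for M. kansasii.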

Mycobacterium kansasii [7] = assay: Antimycobacterial activity against Mycobacterium kansasii My 235/80 after 7 days; format: functional; settings: My 235/80, 168 h; summary of the method: as §4
Staphylococcus aureus [8] = assay: Antibacterial activity against Staphylococcus aureus CCM 4516/08 after 48 hrs by broth microdilution method; format: functional; settings: CCM 4516/08, 48 h; summary of the method: as §3
Staphylococcus aureus [9] = assay: Antibacterial activity against methicillin-resistant Staphylococcus aureus H 5996/08 after 48 hrs by broth microdilution method; format: functional; settings: H 5996/08, 48 h; summary of the method: as §3
Mycobacterium kansasii [10] = assay: Antimycobacterial activity against Mycobacterium kansasii 6509/96 after 14 days; format: functional; settings: 6509/96, 336 h; summary of the method: as §4
Mycobacterium avium [11] = assay: Antimycobacterial activity against isoniazid, rifampicin, ethambutol and ofloxacin-resistant Mycobacterium avium My 330/88 after 21 days; format: functional; settings: My 330/88, 504 h; summary of the method: as §4
Lichtheimia corymbifera [12] = assay: Antifungal activity against Absidia corymbifera 272 after 48 hrs by broth microdilution method; format: functional; settings: Lichtheimia corymbifera, 272, 48 h; summary of the method: as §2
Klebsiella pneumoniae [13] = assay: Antibacterial activity against ESBL-positive Klebsiella pneumoniae J 14368/08 at 500 micromol/L after 24 to 48 hrs by broth microdilution method; format: functional, organism-based; summary of the method: as §3
Pseudomonas aeruginosa = assay: Antibacterial activity against Pseudomonas aeruginosa CCM 1961 at 500 micromol/L after 24 to 48 hrs by broth microdilution method; format: functional, organism-based; summary of the method: as §3
HepG2 = assay: Cytotoxicity against human HepG2 cells after 24 hrs by CellTiter assay; format: cell-based; settings: HepG2, 24 h
Summary of the method: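 HepG2 cells (passage 27–33) in MEM with 10% FBS, L-glutamine and NEAA, seeded at 1×10^4 per well. Treated next day with compounds at 0.1–100 µM (or 0.1–25 µmol/L), triplicates, <1% DMSO, for 24 h at 37 °C, 5% CO2. MTS reagent added for 2 h, absorbance read at 490 nm. IC50 taken against untreated (100%) and 10% DMSO (0%) controls.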

Trichosporon asahii [14] = assay: Antifungal activity against Trichosporon asahii 1188 after 48 hrs by broth microdilution method; format: functional; settings: Trichosporon asahii, 1188, 48 h; summary of the method: as §2
Nakaseomyces glabratus = assay: Antifungal activity against Candida glabrata 20/I at 500 micromol/L after 24 to 48 hrs by broth microdilution method; format: functional, organism-based; summary of the method: as §2
Lichtheimia corymbifera [15] = assay: Antifungal activity against Absidia corymbifera 272 after 24 hrs by broth microdilution method; format: functional; settings: Lichtheimia corymbifera, 272, 24 h; summary of the method: as §2
Mycobacterium kansasii [16] = assay: Antimycobacterial activity against Mycobacterium kansasii 6509/96 after 21 days; format: functional; settings: 6509/96, 504 h; summary of the method: as §4
Candida albicans [17] = assay: Antifungal activity against Candida albicans ATCC 44859 after 24 hrs by broth microdilution method; format: functional; settings: ATCC 44859, 24 h; summary of the method: as §2
Pichia kudriavzevii [18] = assay: Antifungal activity against Candida krusei E28 after 48 hrs by broth microdilution method; format: functional; settings: E28, 48 h; summary of the method: as §2
Klebsiella pneumoniae [19] = assay: Antibacterial activity against Klebsiella pneumoniae D 11750/08 at 500 micromol/L after 24 to 48 hrs by broth microdilution method; format: functional, organism-based; summary of the method: as §3
Candida albicans [20] = assay: Antifungal activity against Candida albicans ATCC 44859 after 48 hrs by broth microdilution method; format: functional; settings: ATCC 44859, 48 h; summary of the method: as §2
Aspergillus fumigatus [21] = assay: Antifungal activity against Aspergillus fumigatus 231 after 48 hrs by broth microdilution method; format: functional; settings: Aspergillus fumigatus, 231, 48 h; summary of the method: as §2
[22] = tested on: Mycobacterium tuberculosis; assay: Antimycobacterial activity against Mycobacterium tuberculosis H37Rv My 331/88 after 14 days; format: functional; settings: H37Rv My 331/88, 336 h; summary of the method: as §4
Mycobacterium kansasii [23] = assay: Antimycobacterial activity against Mycobacterium kansasii My 235/80 after 21 days; format: functional; settings: My 235/80, 504 h; summary of the method: as §4
Escherichia coli = assay: Antibacterial activity against Escherichia coli CCM 4517 at 500 micromol/L after 24 to 48 hrs by broth microdilution method; format: functional, organism-based; summary of the method: as §3
Mycobacterium kansasii [24] = assay: Antimycobacterial activity against Mycobacterium kansasii My 235/80 after 14 days; format: functional; settings: My 235/80, 336 h; summary of the method: as §4
Mycobacterium kansasii [25] = assay: Antimycobacterial activity against Mycobacterium kansasii 6509/96 after 7 days; format: functional; settings: 6509/96, 168 h; summary of the method: as §4
Enterococcus sp. = assay: Antibacterial activity against Enterococcus sp. J 14365/08 at 500 micromol/L after 24 to 48 hrs by broth microdilution method; format: functional, organism-based; summary of the method: as §3
Staphylococcus aureus [26] = assay: Antibacterial activity against methicillin-resistant Staphylococcus aureus H 5996/08 after 24 hrs by broth microdilution method; format: functional; settings: H 5996/08, 24 h; summary of the method: as §3
Candida tropicalis = assay: Antifungal activity against Candida tropicalis 156 at 500 micromol/L after 24 to 48 hrs by broth microdilution method; format: functional, organism-based; summary of the method: as §2
[27] = tested on: Staphylococcus epidermidis; assay: Antibacterial activity against Staphylococcus epidermidis H 6966/08 after 48 hrs by broth microdilution method; format: functional; settings: H 6966/08, 48 h; summary of the method: as §3
[28] = tested on: Staphylococcus epidermidis; assay: Antibacterial activity against Staphylococcus epidermidis H 6966/08 after 24 hrs by broth microdilution method; format: functional; settings: H 6966/08, 24 h; summary of the method: as §3
[29] = tested on: Mycobacterium tuberculosis; assay: Antimycobacterial activity against Mycobacterium tuberculosis H37Rv My 331/88 after 21 days; format: functional; settings: H37Rv My 331/88, 504 h; summary of the method: as §4
[30] = tested on: Trichophyton mentagrophytes; assay: Antifungal activity against Trichophyton mentagrophytes 445 after 120 hrs by broth microdilution method; format: functional; settings: Trichophyton mentagrophytes, 445, 120 h; summary of the method: as §1

Row | SMILES | MIC50 [1] [µM] | MIC80 (Trichosporon asahii [2]) [µM] | MIC50 (Aspergillus fumigatus [3]) [µM] | MIC95 (Staphylococcus aureus [4]) [µM] | MIC80 (Pichia kudriavzevii [5]) [µM] | MIC (Mycobacterium avium [6]) [µM] | MIC (Mycobacterium kansasii [7]) [µM] | MIC95 (Staphylococcus aureus [8]) [µM] | MIC95 (Staphylococcus aureus [9]) [µM] | MIC (Mycobacterium kansasii [10]) [µM] | MIC (Mycobacterium avium [11]) [µM] | MIC50 (Lichtheimia corymbifera [12]) [µM] | Activity (Klebsiella pneumoniae [13]) | Activity (Pseudomonas aeruginosa) | IC50 (HepG2) [nM] | MIC80 (Trichosporon asahii [14]) [µM] | Activity (Nakaseomyces glabratus) | MIC50 (Lichtheimia corymbifera [15]) [µM] | MIC (Mycobacterium kansasii [16]) [µM] | MIC80 (Candida albicans [17]) [µM] | other results
1 | CCOP(=O)(OCC)Oc1cc(Cl)ccc1C(=O)Nc1ccc(Cl)c(Cl)c1 | 7.81 (≈ 3.54 µg/mL) | > 500 | > 500 | 500 (≈ 226 µg/mL) | > 500 | 16 (≈ 7.24 µg/mL) | 2 (≈ 0.905 µg/mL) | > 500 | > 500 | 4 (≈ 1.81 µg/mL) | 16 (≈ 7.24 µg/mL) | > 500 | inactive | inactive | 1920 | > 500 | inactive | > 500 | 4 (≈ 1.81 µg/mL) | > 500 | MIC80 (Pichia kudriavzevii [18]): > 500 µM; Activity (Klebsiella pneumoniae [19]): inactive; MIC80 (Candida albicans [20]): > 500 µM; MIC50 (Aspergillus fumigatus [21]): > 500 µM; MIC [22]: 4 µM (≈ 1.81 µg/mL); MIC (Mycobacterium kansasii [23]): 4 µM (≈ 1.81 µg/mL); Activity (Escherichia coli): inactive; MIC (Mycobacterium kansasii [24]): 4 µM (≈ 1.81 µg/mL); MIC (Mycobacterium kansasii [25]): 4 µM (≈ 1.81 µg/mL); Activity (Enterococcus sp.): inactive; MIC95 (Staphylococcus aureus [26]): 500 µM (≈ 226 µg/mL); Activity (Candida tropicalis): inactive; MIC95 [27]: > 500 µM; MIC95 [28]: 250 µM (≈ 113 µg/mL); MIC [29]: 4 µM (≈ 1.81 µg/mL); MIC50 [30]: 7.81 µM (≈ 3.54 µg/mL)
2 | CCOP(=O)(OCC)Oc1ccc(Cl)cc1C(=O)Nc1cccc(Cl)c1 | > 500 | > 500 | > 500 | 500 (≈ 209 µg/mL) | > 500 | 16 (≈ 6.69 µg/mL) | 8 (≈ 3.35 µg/mL) | 500 (≈ 209 µg/mL) | 500 (≈ 209 µg/mL) | 16 (≈ 6.69 µg/mL) | 16 (≈ 6.69 µg/mL) | > 500 | inactive | inactive | 2680 | > 500 | inactive | > 500 | 16 (≈ 6.69 µg/mL) | > 500 | MIC80 (Pichia kudriavzevii [18]): > 500 µM; Activity (Klebsiella pneumoniae [19]): inactive; MIC80 (Candida albicans [20]): > 500 µM; MIC50 (Aspergillus fumigatus [21]): > 500 µM; MIC [22]: 4 µM (≈ 1.67 µg/mL); MIC (Mycobacterium kansasii [23]): 8 µM (≈ 3.35 µg/mL); Activity (Escherichia coli): inactive; MIC (Mycobacterium kansasii [24]): 8 µM (≈ 3.35 µg/mL); MIC (Mycobacterium kansasii [25]): 8 µM (≈ 3.35 µg/mL); Activity (Enterococcus sp.): inactive; MIC95 (Staphylococcus aureus [26]): 500 µM (≈ 209 µg/mL); Activity (Candida tropicalis): inactive; MIC95 [27]: 125 µM (≈ 52.3 µg/mL); MIC95 [28]: 125 µM (≈ 52.3 µg/mL); MIC [29]: 4 µM (≈ 1.67 µg/mL); MIC50 [30]: > 500 µM
